In the library only some 1.1% were active in any assay of this set; here they are far more common.
Furin inh – inhibitors of human furin; P09958; hit rate 0.061% among 220,000; purified furin, fluorogenic substrate cleavage; inhibition, % at 20 µM or 30 µM; in the data active means inhibition above about 25%
Thrombin inh – thrombin (human) inhibition; alpha-thrombin, Boc-VPR-AMC fluorogenic substrate cleavage; inhibition, % at 5 µM; hit rate 0.26% among 220,000; AID 1046;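 active means inhibition at or above 40%; inactive means inhibition below 40%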;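 further: 0% = enzyme with no compound and 100% = wells without enzyme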
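Material: human alpha-thrombin protein. Incubation: reaction at ambient temperature. Technique: fluorescence of released AMC, ex 355 nm, em 460 nm. Control set: no-compound enzyme wells and no-enzyme blanks. Also added: Boc-VPR-AMC substrate, 15 µM final. Buffer or medium: pH 7.5 Tris (50 mM) with NaCl 150 mM, Tween 20 0.05%.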
hK5 inh – blocks human kallikrein 5 protease activity; Q9Y337; recombinant hK5, fluorogenic AMC substrate cleavage; hit rate 0.59% among 210,000; inhibition, % at 5 µM;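 active means inhibition of 40% or more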;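 further: 0% = enzyme controls without compound and 100% = no-enzyme blanks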
FXIa inh – inhibitors of human coagulation factor XIa. inhibition, % at 5 µM. P03951. purified FXIa, Boc-Glu-Ala-Arg-AMC fluorogenic substrate. hit rate 0.14% among 220,000;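 active means inhibition of at least 40%; inactive means inhibition below 40%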;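 further: fluorescence of freed AMC excited at 355 nm; 0% = enzyme without compound and 100% = no enzyme blank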
FXIIa inh 1536 – blocks human coagulation factor XIIa protease activity; purified FXIIa, Boc-QGR-AMC fluorogenic substrate, 2 h; inhibition, % at 5 µM; hit rate 0.3% among 220,000; AID 800; in the data active means inhibition above about 40%;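 further: 0% = enzyme with no compound and 100% = blank without enzyme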
* marks the source's active call; other numbers are inactive results.

Screening CCCOc1ccc(C(=O)NC(C)C(=O)O)cc1 (stereo not drawn) returned Furin inh -18.5, Thrombin inh 3.0, hK5 inh -5.0, FXIa inh 18.2 and FXIIa inh 1536 40.0*.
`CCn1c(=S)[nH]c2nc3c(cc2c1=O)CCCC3` gave Furin inh -17.6, Thrombin inh 32.8, hK5 inh 88.4*, FXIa inh 9.7 and FXIIa inh 1536 13.6.
CC(C)c1ccc(-c2noc(C3CCCN(C(=O)c4ccc(F)cc4F)C3)n2)cc1 (stereo not drawn) was read as Furin inh 1.0, Thrombin inh 61.4*, hK5 inh -10.0, FXIa inh -10.4 and FXIIa inh 1536 3.0.
CN(C)S(=O)(=O)c1cccc(NC(=O)COC(=O)CNC(=O)c2ccccc2F)c1 was read as Furin inh -14.7, Thrombin inh -6.1, hK5 inh -2.1, FXIa inh -3.3 and FXIIa inh 1536 1.7.
CCc1ccc(NC(=O)CCn2cccc2)cc1 was read as Furin inh -11.9, Thrombin inh 10.6, hK5 inh 14.9, FXIa inh 41.2* and FXIIa inh 1536 14.2.
For CCOC(=O)c1cccc(NC(=O)CN(c2ccc(C)cc2)S(=O)(=O)c2c(C)n[nH]c2C)c1 the results were Furin inh -15.6, Thrombin inh 0.5, hK5 inh -8.1, FXIa inh 5.8 and FXIIa inh 1536 16.5.
`Nc1nc(Cl)cc(Sc2ccc(F)cc2)n1` gave Furin inh -21.0, Thrombin inh -19.2, hK5 inh -11.0, FXIa inh -9.9 and FXIIa inh 1536 -0.4.
Screening Clc1cccc2sc(N3CCCC3)nc12 returned Furin inh -19.8, Thrombin inh 12.4, hK5 inh 108.9*, FXIa inh 8.4 and FXIIa inh 1536 10.4.
Cc1ccc(N(C(=O)C2CCCC2)C2C=CS(=O)(=O)C2)cc1 (stereo not drawn) was read as Furin inh -21.1, Thrombin inh 2.4, hK5 inh 114.4*, FXIa inh -6.6 and FXIIa inh 1536 -2.8.
For Cc1c(-c2ccccc2)[n+](=O)c(-c2ccc(Cl)cc2)c(C)n1[O-] the results were Furin inh -28.2, Thrombin inh 1.8, hK5 inh 4.0 and FXIa inh -0.6.
Screening CCOC(=O)c1ccc(NC(=O)Nc2ccccn2)cc1 returned Furin inh -17.2, Thrombin inh -0.6, FXIa inh 1.4 and FXIIa inh 1536 12.1.
O=c1c2cc3c(nc2[nH]c(=S)n1-c1ccccc1)CCCC3 was read as Furin inh -22.1, Thrombin inh -8.8, hK5 inh -6.4, FXIa inh -1.3 and FXIIa inh 1536 3.6.
Screening CC(=O)c1ccc(NC(=S)NCc2ccc(Cl)cc2Cl)cc1 returned Furin inh -20.7, Thrombin inh -6.8, hK5 inh -10.8, FXIa inh 0.0 and FXIIa inh 1536 4.2.
`Cn1c(SCC(=O)N2CCc3ccccc3C2)nnc1-c1cccs1` gave Furin inh -10.0, Thrombin inh 18.3, hK5 inh 42.6*, FXIa inh 18.6 and FXIIa inh 1536 21.7.
Screening OC1C2(Cc3ccccc3)CN3CCN(C2)CC1(Cc1ccccc1)C3 (stereo not drawn) returned Furin inh 2.0, Thrombin inh 2.8, hK5 inh 110.3*, FXIa inh -6.1 and FXIIa inh 1536 -4.3.
Cc1ccc(Cl)cc1N1CCN(C(=O)COc2ccc(S(=O)(=O)NC(C)C)cc2)CC1 was read as Furin inh -28.8, Thrombin inh 20.0, hK5 inh 46.3*, FXIa inh 16.8 and FXIIa inh 1536 22.3.
Screening CCOC(=O)N1CCN(CC(O)COc2c(C)cccc2C)CC1 (stereo not drawn) returned Furin inh -12.4, Thrombin inh 4.1, hK5 inh -14.5, FXIa inh 9.4 and FXIIa inh 1536 22.7.
Screening COc1ccccc1NC(=S)N/N=C1\CC(C)(C)Oc2ccc(O)cc21 returned Furin inh -1.7, Thrombin inh 9.3, hK5 inh 56.5*, FXIa inh 30.5 and FXIIa inh 1536 36.0.
O=C(COC(=O)c1ccccc1O)NCCCc1ccccc1 was read as Furin inh -32.0, Thrombin inh -2.0, FXIa inh -0.1 and FXIIa inh 1536 7.0.
Screening CCN(CC)S(=O)(=O)c1ccc2c(c1)c(=O)c(C(=O)NCc1ccco1)cn2C returned Furin inh -12.9, Thrombin inh 62.1*, hK5 inh 0.2, FXIa inh -1.4 and FXIIa inh 1536 7.2.
`COc1ccc(/C=N/NC(=O)CCn2cnc3ccccc32)cc1` gave Furin inh -15.5, Thrombin inh 9.8, hK5 inh 40.6*, FXIa inh 40.5* and FXIIa inh 1536 40.3*.

Screens as filed in PubChem.
